Columns and labels:
[1] = molecular target: Aminopeptidase N (Homo sapiens, UniProt P15144); experiment: Inhibition of APN by spectrophotometric assay
Outline: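 Enzyme and compound preincubated 30 min at 37 °C in 50 mM sodium phosphate buffer, pH 7.2. L-leucine p-nitroanilide substrate was then added for a further 60 min at 37 °C, and absorbance was read at 405 nm. The no-compound well was taken as 100% and the enzyme-only well as blank. Inhibition % = (OD100% − ODcompound)/(OD100% − ODblank) × 100.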

[2] = molecular target: 72 kDa type IV collagenase (Homo sapiens, UniProt P08253); experiment: Inhibition of MMP2 by microtiter plate fluorimetric assay; conditions: in the assay text read “spectrophotometric” for “fluorimetric”
Outline: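 Enzyme and compound preincubated 30 min at 37 °C in 50 mM sodium borate buffer, pH 8.5. Substrate was added for a further 60 min at 37 °C, then 0.03% picrylsulfonic acid for 20 min at room temperature. Absorbance was read at 450 nm. The no-compound well was taken as 100% and the enzyme-only well as blank. Inhibition % = (OD100% − ODcompound)/(OD100% − ODblank) × 100.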

Sequence of 72 kDa type IV collagenase (P08253 whole entry): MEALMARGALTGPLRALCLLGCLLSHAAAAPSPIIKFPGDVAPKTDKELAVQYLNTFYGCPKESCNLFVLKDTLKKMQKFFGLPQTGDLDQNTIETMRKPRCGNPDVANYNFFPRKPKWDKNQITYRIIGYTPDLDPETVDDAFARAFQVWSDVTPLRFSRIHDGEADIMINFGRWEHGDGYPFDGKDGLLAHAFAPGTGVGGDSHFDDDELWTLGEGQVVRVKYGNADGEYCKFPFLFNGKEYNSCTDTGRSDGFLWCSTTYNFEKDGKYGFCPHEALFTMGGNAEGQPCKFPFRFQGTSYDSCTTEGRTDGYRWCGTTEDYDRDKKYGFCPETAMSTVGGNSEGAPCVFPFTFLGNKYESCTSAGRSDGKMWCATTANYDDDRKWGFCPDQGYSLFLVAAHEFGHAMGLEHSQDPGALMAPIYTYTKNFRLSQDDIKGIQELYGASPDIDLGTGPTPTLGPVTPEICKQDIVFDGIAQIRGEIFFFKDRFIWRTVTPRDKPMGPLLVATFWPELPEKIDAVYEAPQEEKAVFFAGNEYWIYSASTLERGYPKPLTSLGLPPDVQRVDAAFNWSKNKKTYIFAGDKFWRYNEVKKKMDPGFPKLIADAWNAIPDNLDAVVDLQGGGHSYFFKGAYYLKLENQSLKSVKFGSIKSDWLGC
Sequence of Aminopeptidase N (P15144 whole entry): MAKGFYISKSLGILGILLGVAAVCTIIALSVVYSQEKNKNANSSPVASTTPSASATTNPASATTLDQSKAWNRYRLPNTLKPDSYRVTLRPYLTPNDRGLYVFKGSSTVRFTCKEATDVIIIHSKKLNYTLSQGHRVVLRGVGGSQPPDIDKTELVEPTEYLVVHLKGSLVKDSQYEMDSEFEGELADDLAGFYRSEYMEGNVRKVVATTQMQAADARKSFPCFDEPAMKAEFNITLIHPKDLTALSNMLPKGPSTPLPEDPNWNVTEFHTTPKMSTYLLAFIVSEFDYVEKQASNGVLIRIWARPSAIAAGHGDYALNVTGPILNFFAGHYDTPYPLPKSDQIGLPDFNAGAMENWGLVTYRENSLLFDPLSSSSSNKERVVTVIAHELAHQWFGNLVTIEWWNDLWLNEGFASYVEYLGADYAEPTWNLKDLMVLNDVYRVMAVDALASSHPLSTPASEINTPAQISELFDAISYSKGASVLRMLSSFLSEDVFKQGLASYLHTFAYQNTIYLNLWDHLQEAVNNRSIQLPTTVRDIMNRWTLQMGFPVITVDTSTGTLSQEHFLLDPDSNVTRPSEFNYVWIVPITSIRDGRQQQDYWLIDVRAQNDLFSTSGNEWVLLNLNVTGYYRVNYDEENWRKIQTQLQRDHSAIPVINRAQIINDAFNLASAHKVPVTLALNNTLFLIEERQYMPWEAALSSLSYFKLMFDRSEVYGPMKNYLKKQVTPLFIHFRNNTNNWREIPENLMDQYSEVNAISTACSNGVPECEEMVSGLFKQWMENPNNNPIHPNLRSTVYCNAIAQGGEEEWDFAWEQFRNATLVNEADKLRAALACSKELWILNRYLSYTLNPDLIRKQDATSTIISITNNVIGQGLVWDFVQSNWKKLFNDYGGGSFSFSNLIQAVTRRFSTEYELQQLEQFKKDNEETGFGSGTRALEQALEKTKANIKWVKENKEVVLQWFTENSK

Structure (SMILES)	IC50 [1] [µM]	IC50 [2] [µM]
COC(=O)[C@@H]1C[C@@H](OS(C)(=O)=O)CN1S(=O)(=O)c1ccc(C)cc1	41.4	0.2
COC(=O)[C@@H]1C[C@@H](OC(=O)/C=C/c2ccccc2)CN1S(C)(=O)=O	114	0.5
COC(=O)[C@@H]1C[C@@H](OS(C)(=O)=O)CN1S(C)(=O)=O	31.6	8.9
COC(=O)[C@@H]1C[C@@H](OC(=O)c2ccc(Cl)cc2)CN1S(C)(=O)=O	47.5	1.5
COC(=O)[C@@H]1C[C@@H](OC(=O)/C=C/c2ccccc2)CN1S(=O)(=O)c1ccc(C)cc1	169	0.04
O=C(NO)[C@@H]1C[C@@H](O)CN1S(=O)(=O)c1ccccc1	33.5	0.004
COC(=O)[C@@H]1C[C@@H](OC(=O)c2ccccc2)CN1S(=O)(=O)c1ccc(C)cc1	24.8	3.2
COC(=O)[C@@H]1C[C@@H](OS(=O)(=O)c2ccc(C)cc2)CN1S(C)(=O)=O	68.9	0.2
COC(=O)[C@@H]1C[C@@H](OC(=O)c2ccc(Cl)cc2)CN1S(=O)(=O)c1ccccc1	36.4	2.7
CS(=O)(=O)N1C[C@H](O)C[C@H]1C(=O)NO	26.3	0.02
Cc1ccc(S(=O)(=O)N2C[C@H](O)C[C@H]2C(=O)NO)cc1	21.7	0.002
COC(=O)[C@@H]1C[C@@H](OC(=O)c2ccc(Cl)cc2)CN1S(=O)(=O)c1ccc(C)cc1	51.2	2.2
COC(=O)[C@@H]1C[C@@H](OC(=O)c2ccccc2)CN1S(C)(=O)=O	53.6	5.2

Continued, values first:

IC50 [1] [µM]	IC50 [2] [µM]	Structure (SMILES)
135	0.09	COC(=O)[C@@H]1C[C@@H](OC(=O)/C=C/c2ccccc2)CN1S(=O)(=O)c1ccccc1
39.5	1.3	COC(=O)[C@@H]1C[C@@H](OS(C)(=O)=O)CN1S(=O)(=O)c1ccccc1
101	0.007	COC(=O)[C@@H]1C[C@@H](OS(=O)(=O)c2ccc(C)cc2)CN1S(=O)(=O)c1ccc(C)cc1
61.3	0.04	COC(=O)[C@@H]1C[C@@H](OS(=O)(=O)c2ccc(C)cc2)CN1S(=O)(=O)c1ccccc1
43.8	3.5	COC(=O)[C@@H]1C[C@@H](OC(=O)c2ccccc2)CN1S(=O)(=O)c1ccccc1
47.3	0.01	COC(=O)[C@@H]1C[C@@H](OS(=O)(=O)c2ccccc2)CN1S(=O)(=O)c1ccccc1
74.6	0.05	COC(=O)[C@@H]1C[C@@H](OS(=O)(=O)c2ccccc2)CN1S(=O)(=O)c1ccc(C)cc1
28.4	0.7	COC(=O)[C@@H]1C[C@@H](OS(=O)(=O)c2ccccc2)CN1S(C)(=O)=O
